Source: ChEMBL document CHEMBL2157972, “Selenophene-containing inhibitors of type IIA bacterial topoisomerases” (J Med Chem, 2011)
In brackets after ≈: the same amount, converted by molar mass.

How the values were obtained:
Staphylococcus aureus [1] = experiment: Antimicrobial activity against fluoroquinolone resistant Staphylococcus aureus; format: functional
Procedure, shortened: (§1)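 Read-out is the minimum inhibitory concentration (MIC), reported in μg/mL, from standard antimicrobial susceptibility testing.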

Staphylococcus aureus [2] = experiment: Antimicrobial activity against fluoroquinolone sensitive Staphylococcus aureus; format: functional
Procedure, shortened: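 Standard susceptibility testing. The read-out is the minimum inhibitory concentration, reported in μg/mL.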

[3] = target: T1, Voltage-gated inwardly rectifying potassium channel KCNH2 (Homo sapiens, UniProt Q12809)
Staphylococcus aureus [4] = experiment: Antibacterial activity against methicillin-resistant Staphylococcus aureus ATCC 700699; format: functional; procedure, shortened: as §1
Staphylococcus aureus [5] = experiment: Antibacterial activity against fluoroquinolone resistant Staphylococcus aureus 4-FQR3M BSA643 expressing GyrA Ser84Leu mutant and GrlA Ser80Tyr and Glu84Gly mutant; format: functional; procedure, shortened: as §1
[6] = Cytotoxicity against […] CHO cell line after 72 hrs; format: cell-based, Cricetulus griseus; details: chinese hamster, CHO cells
Staphylococcus aureus [7] = experiment: Antibacterial activity against fluoroquinolone resistant Staphylococcus aureus 3-FQR3M ATCC 700699 expressing GyrA Ser84Leu mutant and Glu409Lys mutant and GrlA Ser80Phe mutant; format: functional; procedure, shortened: as §1
Staphylococcus aureus [8] = experiment: Antibacterial activity against fluoroquinolone resistant Staphylococcus aureus 2-FQR2M NY2746 expressing GyrA Ser84Leu mutant and GrlA Ser80Phe mutant; format: functional; procedure, shortened: as §1
Staphylococcus aureus [9] = experiment: Antibacterial activity against fluoroquinolone resistant Staphylococcus aureus 5-FQR4M BSA678 expressing GyrA Ser84Leu and Ser85Pro mutant and GrlA Ser80Phe and Glu84Lys mutant; format: functional; procedure, shortened: as §1
DNA gyrase = DNA gyrase (Staphylococcus aureus, UniProt P0A0K8+P20831); experiment: Inhibition of Staphylococcus aureus DNA gyrase by supercoiling assay; format: protein-complex assay
[10] = Cytotoxicity against human HepG2 cell line after 72 hrs; format: cell-based; details: HepG2 cells
Staphylococcus aureus [11] = experiment: Antibacterial activity against methicillin-sensitive Staphylococcus aureus ATCC 29213; format: functional; procedure, shortened: as §1
[12] = Inhibition of Staphylococcus aureus topoisomerase 4 by decatenation assay
Procedure, shortened: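 Enzyme activity was measured by topoisomerase IV decatenation using S. aureus enzyme. Inhibition is reported as a concentration in μM.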

[13] = Cytotoxicity against human HeLa cell line after 72 hrs; format: cell-based; details: HeLa cells
Staphylococcus aureus [14] = experiment: Antibacterial activity against fluoroquinolone resistant Staphylococcus aureus 1-FQR2M BK2384 expressing GyrA Ser84Leu mutant and GrlA Ser80Phe mutant; format: functional; procedure, shortened: as §1
[15] = Cytotoxicity against human Hep2 cell line after 72 hrs; format: cell-based; details: HEp-2 cells
Procedure, shortened: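 Human laryngeal epidermoid carcinoma Hep2 cells were exposed for 72 h.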

hERG (KCNH2) = hERG (KCNH2) (Homo sapiens, UniProt Q12809); experiment: Inhibition of human ERG expressed in mammalian cells at 10 uM by patch clamp method; format: cell-based; details: mammalian cells that express hERG
[16] = target: T1, Voltage-gated inwardly rectifying potassium channel KCNH2; experiment: Inhibition of human ERG expressed in mammalian cells by patch clamp method; format: cell-based

SMILES	MIC (Staphylococcus aureus [4]) [µg/mL]	MIC (Staphylococcus aureus [5]) [µg/mL]	MIC (Staphylococcus aureus [7]) [µg/mL]	MIC (Staphylococcus aureus [8]) [µg/mL]	MIC (Staphylococcus aureus [9]) [µg/mL]	IC50 (DNA gyrase) [µM]	MIC (Staphylococcus aureus [11]) [µg/mL]	IC50 [12] [µM]	MIC (Staphylococcus aureus [14]) [µg/mL]	CC50 at 72 h [15] [µM]	also measured
COc1ccc2ncc(F)c([C@@H](O)CC[C@@H]3CCN(CCSc4cccs4)C[C@@H]3C(=O)O)c2c1	–	–	–	–	–	–	–	–	–	–	MIC90 (Staphylococcus aureus [1]): 0.5 µg/mL (≈ 0.991 µM); MIC90 (Staphylococcus aureus [2]): 1 µg/mL (≈ 1.98 µM); IC50 [3]: 124 µM
COC(=O)[C@H]1CN(CCSc2ccco2)CC[C@H]1CCC(=O)c1ccnc2ccc(OC)cc12	> 32	–	–	–	–	–	–	–	–	–	–
COC(=O)[C@H]1CN(CCSc2cccs2)CC[C@H]1CCC(=O)c1ccnc2ccc(OC)cc12	> 32	–	–	–	–	–	–	–	–	–	–
COC(=O)[C@H]1CN(CCSc2sccc2P(=O)(OC(C)C)OC(C)C)CC[C@H]1CCC(=O)c1ccnc2ccc(OC)cc12	> 32	–	–	–	–	–	–	–	–	–	–
COC(=O)[C@H]1CN(CCSc2ccc[se]2)CC[C@H]1CCC(=O)c1ccnc2ccc(OC)cc12	> 32	–	–	–	–	–	–	–	–	–	–
COC(=O)[C@H]1CN(CCS(=O)(=O)c2ccc[se]2)CC[C@H]1CCC(=O)c1ccnc2ccc(OC)cc12	> 32	–	–	–	–	–	–	–	–	–	–
COC(=O)[C@H]1CN(CCSc2ccc(C(F)F)[se]2)CC[C@H]1CCC(=O)c1ccnc2ccc(OC)cc12	> 32	–	–	–	–	–	–	–	–	–	–
COC(=O)[C@H]1CN(CCSc2ccc(C#N)[se]2)CC[C@H]1CCC(=O)c1ccnc2ccc(OC)cc12	> 32	–	–	–	–	–	–	–	–	–	–
COC(=O)[C@H]1CN(CCC(=O)N2CCCCC2)CC[C@H]1CCC(=O)c1ccnc2ccc(OC)cc12	> 32	–	–	–	–	–	–	–	–	–	–
COc1ccc2nccc([C@H](O)CC[C@@H]3CCN(CCSc4ccc[se]4)C[C@@H]3C(=O)O)c2c1 (mixture of isomers)	0.5	1	0.5	1	2	0.7	0.5	69	1	> 100	CC50 at 72 h [6]: > 100 µM; CC50 at 72 h [10]: > 100 µM; CC50 at 72 h [13]: > 100 µM
COc1ccc2nccc([C@@H](O)CC[C@@H]3CCN(CCSc4ccc[se]4)C[C@@H]3C(=O)O)c2c1 (mixture of isomers)	0.25	0.5	0.25	0.5	1	0.4	0.25	64	0.25	> 100	CC50 at 72 h [6]: > 100 µM; CC50 at 72 h [10]: > 100 µM; CC50 at 72 h [13]: > 100 µM
COc1ccc2nccc([C@H](O)CC[C@@H]3CCN(CCS(=O)(=O)c4ccc[se]4)C[C@@H]3C(=O)O)c2c1 (mixture of isomers)	> 64	–	–	–	–	–	> 64	–	–	> 100	–
COc1ccc2nccc([C@@H](O)CC[C@@H]3CCN(CCS(=O)(=O)c4ccc[se]4)C[C@@H]3C(=O)O)c2c1 (mixture of isomers)	> 64	–	–	–	–	> 100	> 64	–	–	> 100	–
COc1ccc2nccc([C@@H](O)CC[C@@H]3CCN(CCSc4ccc(C(F)F)[se]4)C[C@@H]3C(=O)O)c2c1 (mixture of isomers)	16	–	–	–	–	21.2	32	–	–	39	–
COc1ccc2nccc([C@H](O)CC[C@@H]3CCN(CCSc4ccc(C=O)[se]4)C[C@@H]3C(=O)O)c2c1 (mixture of isomers)	16	–	–	–	–	8.9	16	–	–	> 100	–
COc1ccc2nccc([C@H](O)CC[C@@H]3CCN(CCSc4ccc(C#N)[se]4)C[C@@H]3C(=O)O)c2c1 (mixture of isomers)	> 64	–	–	–	–	–	> 64	–	–	65	–
COc1ccc2nccc([C@@H](O)CC[C@@H]3CCN(CCSc4ccc(C#N)[se]4)C[C@@H]3C(=O)O)c2c1 (mixture of isomers)	32	–	–	–	–	36.6	32	–	–	48	–
COc1ccc2nccc(C(O)CC[C@@H]3CCN(CCSc4ccc(C(=O)O)[se]4)C[C@@H]3C(=O)O)c2c1 (mixture of isomers)	> 64	–	–	–	–	> 100	> 64	–	–	> 100	–
COc1ccc2nccc(C(O)CC[C@@H]3CCN(CCC(=O)N4CCCCC4)C[C@@H]3C(=O)O)c2c1 (mixture of isomers)	32	–	–	–	–	10.6	32	–	–	> 100	–
COc1ccc2nccc([C@H](O)CC[C@@H]3CCN(CCSc4ccco4)C[C@@H]3C(=O)O)c2c1 (mixture of isomers)	4	16	4	8	32	10.2	4	> 100	8	> 100	CC50 at 72 h [6]: > 100 µM; CC50 at 72 h [10]: > 100 µM; inhibition at 10 µM (hERG (KCNH2)): 14%; CC50 at 72 h [13]: > 100 µM
COc1ccc2nccc([C@@H](O)CC[C@@H]3CCN(CCSc4ccco4)C[C@@H]3C(=O)O)c2c1 (mixture of isomers)	2	4	2	2	8	4.7	2	> 100	4	> 100	CC50 at 72 h [6]: > 100 µM; IC50 [16]: < 30 µM; CC50 at 72 h [10]: > 100 µM; inhibition at 10 µM (hERG (KCNH2)): 27%; CC50 at 72 h [13]: > 100 µM
COc1ccc2nccc([C@H](O)CC[C@@H]3CCN(CCSc4cccs4)C[C@@H]3C(=O)O)c2c1 (mixture of isomers)	0.5	1	0.5	1	4	3.3	1	23	1	> 100	CC50 at 72 h [6]: > 100 µM; CC50 at 72 h [10]: > 100 µM; CC50 at 72 h [13]: > 100 µM
COc1ccc2nccc([C@@H](O)CC[C@@H]3CCN(CCSc4cccs4)C[C@@H]3C(=O)O)c2c1 (mixture of isomers)	0.13	0.25	0.13	0.25	0.5	1.4	0.25	45	0.25	> 100	CC50 at 72 h [6]: > 100 µM; MIC90 (Staphylococcus aureus [1]): 0.5 µg/mL; CC50 at 72 h [10]: > 100 µM; MIC90 (Staphylococcus aureus [2]): 1 µg/mL; CC50 at 72 h [13]: > 100 µM
COc1ccc2nccc([C@H](O)CC[C@@H]3CCN(CCSc4sccc4P(=O)(OC(C)C)OC(C)C)C[C@@H]3C(=O)O)c2c1 (mixture of isomers)	> 64	–	–	–	–	–	> 64	–	–	34	–
COc1ccc2nccc([C@@H](O)CC[C@@H]3CCN(CCSc4sccc4P(=O)(OC(C)C)OC(C)C)C[C@@H]3C(=O)O)c2c1 (mixture of isomers)	> 64	–	–	–	–	> 100	> 64	–	–	> 98	–
COc1ccc2nccc([C@H](O)CC[C@@H]3CCN(CCSc4sccc4P(=O)(O)O)C[C@@H]3C(=O)O)c2c1 (mixture of isomers)	> 64	–	–	–	–	> 100	> 64	–	–	> 100	–
COc1ccc2nccc([C@@H](O)CC[C@@H]3CCN(CCSc4sccc4P(=O)(O)O)C[C@@H]3C(=O)O)c2c1 (mixture of isomers)	> 64	–	–	–	–	–	> 64	–	–	> 94	–
O=C(O)c1cn(C2CC2)c2cc(N3CCNCC3)c(F)cc2c1=O [CIPROFLOXACIN]	64 (≈ 193 µM)	256 (≈ 773 µM)	64 (≈ 193 µM)	256 (≈ 773 µM)	128 (≈ 386 µM)	–	0.25 (≈ 0.754 µM)	3	64 (≈ 193 µM)	> 100	–
CO/N=C1\CN(c2nc3c(cc2F)c(=O)c(C(=O)O)cn3C2CC2)CC1CN (centres undefined) [GEMIFLOXACIN]	4 (≈ 10.3 µM)	32 (≈ 82.2 µM)	4 (≈ 10.3 µM)	32 (≈ 82.2 µM)	64 (≈ 164 µM)	–	0.03 (≈ 0.077 µM)	0.4	1 (≈ 2.57 µM)	–	–
COc1c(N2C[C@@H]3CCCN[C@@H]3C2)c(F)cc2c(=O)c(C(=O)O)cn(C3CC3)c12 [MOXIFLOXACIN]	4 (≈ 9.96 µM)	16 (≈ 39.9 µM)	4 (≈ 9.96 µM)	8 (≈ 19.9 µM)	> 64	–	0.06 (≈ 0.149 µM)	1	1 (≈ 2.49 µM)	> 100	–
